Laboratory results as given in ChEMBL document CHEMBL3596114, “SAR refinement of antileishmanial N(2),N(4)-disubstituted quinazoline-2,4-diamines” (Bioorg Med Chem, 2015).

How the values were obtained:
[1] = Selectivity index, ratio of EC50 for mouse J774A.1 cells to EC50 for of beta-lactamase expressing Leishmania donovani MHOM/ET/67/L82 infected in CD-1 mouse peritoneal macrophages
[2] = test system: Liver; experiment: Cmax in Swiss-Webster mouse liver at 10 mg/kg, ip after 4 hrs by UPLC-MS/MS analysis; type: ADME, organism-based; parameters: dose 10 mg/kg, route intraperitoneal; details: in vivo
Summary of the method: (§1)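 Male Swiss Webster mice got a single 10 mg/kg ip dose in DMSO/PEG400/ethanol/water vehicle. Liver and spleen were excised at 4 and 12 h, rinsed, frozen and homogenized in water (liver 3-fold, spleen 4-fold dilution). Tissue concentrations were measured by UPLC-MS/MS (calibration 0.025–25 μM), triplicate determinations.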

[3] = Cmax in Swiss-Webster mouse spleen at 10 mg/kg, ip after 12 hrs by UPLC-MS/MS analysis; type: ADME, organism-based; parameters: dose 10 mg/kg, route intraperitoneal; details: read-out: Cmax
Summary of the method: as §1

[4] = test system: Liver; experiment: Half-life in mouse liver microsomes by UPLC analysis; type: ADME
Summary of the method: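 Pooled mouse liver microsomes with NADPH were incubated and the parent compound quantified by UPLC-MS/MS. Half-life was obtained by fitting one-phase exponential decay to percent substrate remaining versus time.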

[5] = Apparent volume of distribution in Swiss-Webster mouse plasma at 10 mg/kg, ip by UPLC-MS/MS analysis; type: ADME, organism-based; details: read-out: Vz/F
Summary of the method: (§2)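 Male Swiss Webster mice (20–25 g) got a single ip dose of 10 mg/kg in DMSO/PEG400/ethanol/water (0.5:5:1:3.5, v/v). Blood was drawn at 0.25–12 h, n = 3 per time point, and plasma was extracted with methanol-water plus internal standard. Samples were run by UPLC-MS/MS in SRM positive mode (calibration 0.025–25 μM). AUC, Cmax, Tmax, terminal t1/2 and Vz/F came from noncompartmental analysis.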

[6] = Tmax in Swiss-Webster mouse plasma at 10 mg/kg, ip by UPLC-MS/MS analysis; type: ADME, organism-based
Summary of the method: as §2

[7] = test system: Mus musculus; experiment: Toxicity in BALB/c mouse assessed as induction of adverse events at 10 mg/kg/day, ip administered for 5 days; type: organism-based; details: in vivo, 120 h
Summary of the method: (§3)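 Female BALB/c mice were dosed ip daily for 5 days at 10 or 30 mg/kg/day and observed for adverse effects.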

[8] = test system: Mus musculus; experiment: Toxicity in BALB/c mouse assessed as induction of adverse events at 30 mg/kg/day, ip administered for 5 days; type: organism-based; details: in vivo, 120 h
Summary of the method: as §3

[9] = test system: Leishmania donovani; experiment: Antileishmanial activity against […] forms of beta-lactamase expressing Leishmania donovani MHOM/ET/67/L82 infected in CD-1 mouse peritoneal macrophages assessed as inhibition of beta-lactamase activity after 3 days by spectrophotometer assay; type: functional, organism-based; details: MHOM/ET/67/L82, 72 h
Summary of the method: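 Intracellular L. donovani assay in macrophages run by an earlier method, with amphotericin B as the control drug. EC50 is the mean ± standard deviation of at least three independent experiments. Where a mean could not be obtained, the value comes from at least two determinations.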

[10] = AUC in Swiss-Webster mouse plasma at 10 mg/kg, ip by UPLC-MS/MS analysis; type: ADME, organism-based
Summary of the method: as §2

[11] = test system: Spleen; experiment: Cmax in Swiss-Webster mouse spleen at 10 mg/kg, ip after 4 hrs by UPLC-MS/MS analysis; type: ADME, organism-based; parameters: dose 10 mg/kg, route intraperitoneal; details: in vivo
Summary of the method: as §1

[12] = test system: Leishmania donovani; experiment: Antileishmanial activity against Leishmania donovani infected in visceral leishmaniasis BALB/c mouse model assessed as reduction of liver parasitemia at 10 mg/kg/day, ip administered for 5 days; type: functional; details: 120 h
Summary of the method: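 Acute murine visceral leishmaniasis model in female BALB/c mice (6–8 weeks). […] Liver parasitemia was expressed as % inhibition versus infected controls.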

[13] = test system: Plasma; experiment: Cmax in Swiss-Webster mouse plasma at 10 mg/kg, ip by UPLC-MS/MS analysis; type: ADME, organism-based; parameters: dose 10 mg/kg, route intraperitoneal; details: in vivo
Summary of the method: as §2

[14] = Cytotoxicity against mouse J774A.1 cells assessed as inhibition of cell viability after 72 hrs by MTT assay; type: cell-based; details: J774.A1, 72 h
Summary of the method: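 J774A.1 murine macrophages were grown in RPMI with 10% FBS and penicillin/streptomycin at 37 °C, 5% CO2, and plated at 5 × 10^3 cells/well with serial compound dilutions for 72 h. MTT was added for 2 h, then cells were lysed with 10% SDS in 50% DMF for 3–5 h and read at 570 nm. EC50 came from a four-parameter fit, at least three independent experiments, podophyllotoxin control.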

[15] = Half-life in Swiss-Webster mouse plasma at 10 mg/kg, ip by UPLC-MS/MS analysis; type: ADME, organism-based
Summary of the method: as §2

[16] = Cmax in Swiss-Webster mouse liver at 10 mg/kg, ip after 12 hrs by UPLC-MS/MS analysis; type: ADME, organism-based; parameters: dose 10 mg/kg, route intraperitoneal; details: read-out: Cmax
Summary of the method: as §1

Clc1ccc(CNc2nc(NCc3ccccc3)c3ccccc3n2)cc1
selectivity ratio [1]: 5.2
Cmax [2]: 25.3 µM
concentration at 12 h [3]: 11.4 µM
t1/2 [4]: 1.47 h
Vd/F [5]: 22.3 L/kg
Tmax [6]: 0.5 h
Activity [7]: Non-toxic
Activity [8]: Toxic
EC50 [9]: 0.61 µM
AUC(0-inf) [10]: 15.7 µM·h
Cmax [11]: 26.6 µM
inhibition in vivo at 10 mg/kg/day [12]: 12%
Cmax [13]: 1.4 µM
EC50 [14]: 3.2 µM
half-life [15]: 9.3 h
concentration at 12 h [16]: 8.51 µM

C[C@@H]1[C@H](O)[C@@H](C)/C=C/C=C/C=C/C=C/C=C/C=C/C=C/[C@H](O[C@@H]2O[C@H](C)[C@@H](O)[C@H](N)[C@@H]2O)C[C@@H]2O[C@](O)(C[C@@H](O)C[C@@H](O)[C@H](O)CC[C@@H](O)C[C@@H](O)CC(=O)O[C@H]1C)C[C@H](O)[C@H]2C(=O)O [AMPHOTERICIN B]
EC50 [9]: 0.041 µM

CNc1nc(NC2CCCC2)nc2ccccc12
selectivity ratio [1]: 8.9
EC50 [9]: 4.4 µM
EC50 [14]: 39 µM

c1coc(CNc2nc(NC3CCCCC3)nc3ccccc23)c1
selectivity ratio [1]: 1.3
EC50 [9]: 4 µM
EC50 [14]: 5.3 µM

COc1cc([C@@H]2c3cc4c(cc3[C@H](O)[C@H]3COC(=O)[C@H]23)OCO4)cc(OC)c1OC [PODOFILOX]
EC50 [14]: 0.021 µM

Cc1ccc(CNc2nc(NCc3ccccc3)c3ccccc3n2)cc1
selectivity ratio [1]: 5.1
EC50 [9]: 0.89 µM
EC50 [14]: 4.5 µM

CC(C)Nc1nc(NC2CC2)c2ccccc2n1
selectivity ratio [1]: 5.1
EC50 [9]: 6.1 µM
EC50 [14]: 31 µM

c1coc(CNc2nc(NC3CCCC3)nc3ccccc23)c1
EC50 [9]: > 25 µM

CCNc1nc(NC)c2ccccc2n1
EC50 [9]: > 25 µM

Cc1ccc(CNc2nc(NCc3ccccc3)nc3ccccc23)cc1
selectivity ratio [1]: 5.4
EC50 [9]: 0.39 µM
EC50 [14]: 2.1 µM

CNc1nc(NCc2ccco2)c2ccccc2n1
EC50 [9]: > 25 µM

CC(C)Nc1nc(NC2CC2)nc2ccccc12
selectivity ratio [1]: > 5
EC50 [9]: 8 µM
EC50 [14]: > 40 µM

CC(C)Nc1nc(NCC2CCCO2)c2ccccc2n1 (stereo unspecified)
selectivity ratio [1]: 5.2
EC50 [9]: 8.9 µM
EC50 [14]: 46 µM

c1ccc(CNc2nc(-c3ccccc3)c3ccccc3n2)cc1
EC50 [9]: > 10 µM

Cc1ccc(CNc2nc(NCc3ccc(C)cc3)c3ccccc3n2)cc1
selectivity ratio [1]: 2.6
EC50 [9]: 1.1 µM
EC50 [14]: 2.9 µM

Cc1ccccc1-c1nc(NCc2ccccc2)nc2ccccc12
EC50 [9]: > 10 µM

CC(C)Nc1nc(NCc2ccccc2)c2ccccc2n1
selectivity ratio [1]: 3.4
EC50 [9]: 2 µM
EC50 [14]: 6.7 µM

CNc1nc(NC)c2ccccc2n1
selectivity ratio [1]: > 17.5
EC50 [9]: 7.6 µM
EC50 [14]: > 133 µM

CC(C)Nc1nc(NCc2ccco2)nc2ccccc12
selectivity ratio [1]: 0.75
EC50 [9]: 11 µM
EC50 [14]: 8.3 µM

Clc1ccc(CNc2nc(NCc3ccccc3)nc3ccccc23)cc1
selectivity ratio [1]: 5.6
EC50 [9]: 0.82 µM
EC50 [14]: 4.6 µM

CCNc1nc(NC(C)C)nc2ccccc12
selectivity ratio [1]: > 4.8
EC50 [9]: 6.3 µM
EC50 [14]: > 30 µM

CC(C)Nc1nc(NC(C)C)c2ccccc2n1
selectivity ratio [1]: > 13
EC50 [9]: 2.3 µM
EC50 [14]: > 30 µM

CC(C)Nc1nc(NCc2ccccc2)nc2ccccc12
selectivity ratio [1]: 19
Cmax [2]: 20.2 µM
concentration at 12 h [3]: 0.18 µM
t1/2 [4]: 0.7 h
Vd/F [5]: 1.15 L/kg
Tmax [6]: 0.25 h
Activity [7]: Non-toxic
Activity [8]: Toxic
EC50 [9]: 0.38 µM
AUC(0-inf) [10]: 7.14 µM·h
Cmax [11]: 16.5 µM
inhibition in vivo at 10 mg/kg/day [12]: 23.8%
Cmax [13]: 2.15 µM
EC50 [14]: 7.2 µM
half-life [15]: 2.1 h
concentration at 12 h [16]: 0.54 µM

CNc1nc(NCc2ccco2)nc2ccccc12
EC50 [9]: 20 µM

CCCCCCCCCCCCCCCCOP(=O)([O-])OCC[N+](C)(C)C [MILTEFOSINE]
inhibition in vivo at 10 mg/kg/day [12]: 93.6%

COc1ccc(CNc2nc(NCc3ccccc3)c3ccccc3n2)cc1
selectivity ratio [1]: 5.7
EC50 [9]: 0.72 µM
EC50 [14]: 4.1 µM

CC(C)Nc1nc(NCc2ccco2)c2ccccc2n1
EC50 [14]: 17 µM

CNc1nc(NCCO)nc2ccccc12
EC50 [9]: > 25 µM

Cc1ccccc1-c1nc(NCc2ccccc2)c2ccccc2n1
EC50 [9]: > 10 µM

c1ccc(CNc2nc(OCc3ccccc3)c3ccccc3n2)cc1
selectivity ratio [1]: 5.1
EC50 [9]: 0.65 µM
EC50 [14]: 3.3 µM

CNc1nc(NC(C)C)nc2ccccc12
EC50 [9]: > 25 µM

CC(C)Nc1nc(Nc2ccccc2)c2ccccc2n1
selectivity ratio [1]: 6.3
EC50 [9]: 1.9 µM
EC50 [14]: 12 µM

c1ccc(CNc2nc(NCc3ccccc3)c3ccccc3n2)cc1
EC50 [14]: 5.5 µM

c1coc(CNc2nc(NC3CCC3)nc3ccccc23)c1
EC50 [9]: > 25 µM

COc1ccc(CNc2nc(NCc3ccc(OC)cc3)c3ccccc3n2)cc1
selectivity ratio [1]: 0.37
EC50 [9]: 6 µM
EC50 [14]: 2.2 µM

COc1ccc(CNc2nc(NCc3ccccc3)nc3ccccc23)cc1
selectivity ratio [1]: 2.1
EC50 [9]: 2.5 µM
EC50 [14]: 5.2 µM

CNc1nc(NCc2ccccc2)nc2ccccc12
selectivity ratio [1]: 100
EC50 [14]: 15 µM
